Measured values taken from ChEMBL document CHEMBL1938338, “In vitro inhibition of translation initiation by N,N'-diarylureas--potential anti-cancer agents” (Bioorg Med Chem Lett, 2012).
Active and inactive are the calls of the source. The rule behind the calls is not given here.

What was measured:
[1] = Antiproliferative activity against human CRL2813 cells after 5 days by SRB assay; assay type: functional, cell-based; conditions: CRL2813, 120 h
In short: (§1)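 Adherent cells were exposed for 5 days to four concentrations (0.54, 1.8, 6, 20 µM), each point in triplicate. Cells were fixed in cold 10% TCA, stained with 0.4% SRB in 1% acetic acid and solubilized in 10 mM Tris pH 10, then A490 was read. Time-zero plates were included. IC50 is 50% growth inhibition from 100×(T−T0)/(C−T0).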

[2] = Antiproliferative activity against human CRL2351 cells after 5 days by SRB assay; assay type: functional, cell-based; conditions: 120 h; in short: as §1
[3] = Antiproliferative activity against mouse KLN205 cells after 5 days by SRB assay; assay type: functional, cell-based; conditions: 120 h; in short: as §1
[4] = target: Eukaryotic translation initiation factor 2-alpha kinase 1 (Homo sapiens) (UniProt Q9BQI3); assay: Activation of EIF2alpha kinase in human CRL2351 cells assessed as reduction in eIF2-GTP-initiator methionine tRNA ternary complex measuring increase in firefly/renilla luciferase ratio at 10 uM after 16 hrs by dual luciferase reporter gene assay relative to control; assay type: cell-based
Eukaryotic translation initiation factor 2-alpha kinase 1 (Homo sapiens), sequence (Q9BQI3 whole entry): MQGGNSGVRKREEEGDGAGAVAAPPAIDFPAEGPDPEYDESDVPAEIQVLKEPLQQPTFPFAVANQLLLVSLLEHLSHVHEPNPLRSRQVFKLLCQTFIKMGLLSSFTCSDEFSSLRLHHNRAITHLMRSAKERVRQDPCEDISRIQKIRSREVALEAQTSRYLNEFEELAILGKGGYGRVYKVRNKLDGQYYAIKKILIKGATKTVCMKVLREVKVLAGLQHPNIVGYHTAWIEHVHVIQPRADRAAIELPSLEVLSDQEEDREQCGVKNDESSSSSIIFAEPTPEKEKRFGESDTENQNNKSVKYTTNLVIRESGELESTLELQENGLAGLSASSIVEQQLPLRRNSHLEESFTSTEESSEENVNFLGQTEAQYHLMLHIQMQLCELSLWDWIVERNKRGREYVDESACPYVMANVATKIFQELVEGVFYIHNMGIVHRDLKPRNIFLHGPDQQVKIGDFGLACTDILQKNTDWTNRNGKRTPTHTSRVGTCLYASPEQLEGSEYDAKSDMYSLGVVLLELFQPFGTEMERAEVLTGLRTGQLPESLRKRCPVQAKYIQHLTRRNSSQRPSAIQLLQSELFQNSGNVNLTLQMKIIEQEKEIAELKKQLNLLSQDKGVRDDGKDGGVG
In short: (§2)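 CRL-2351 cells (10^4 per well) were transiently transfected one day after seeding with the bidirectional pBISA-DL(ATF-4) firefly/renilla luciferase plasmid (Lipofectamine 2000). After 16 h compound exposure, lysates were read by Dual-Glo luciferase. F/R ratio was normalized to DMSO vehicle (F/R = 1). Runs were dose-response with at least four points, in triplicate.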

[5] = target: Eukaryotic translation initiation factor 2-alpha kinase 1 (Homo sapiens) (UniProt Q9BQI3); assay: Activation of EIF2alpha kinase in human CRL2351 cells assessed as reduction in eIF2-GTP-initiator methionine tRNA ternary complex measuring increase in firefly/renilla luciferase ratio at 40 uM after 16 hrs by dual luciferase reporter gene assay relative to control; assay type: cell-based; in short: as §2
[6] = target: Eukaryotic translation initiation factor 2-alpha kinase 1 (Homo sapiens) (UniProt Q9BQI3); assay: Activation of EIF2alpha kinase in human CRL2351 cells assessed as reduction in eIF2-GTP-initiator methionine tRNA ternary complex measuring increase in firefly/renilla luciferase ratio at 2.5 to 20 uM after 16 hrs by dual luciferase reporter gene assay relative to control; assay type: cell-based; in short: as §2
[7] = Aqueous solubility of compound; assay type: physicochemical; conditions: buffer
[8] = target: Eukaryotic translation initiation factor 2-alpha kinase 1 (Homo sapiens) (UniProt Q9BQI3); assay: Activation of EIF2alpha kinase in human CRL2351 cells assessed as reduction in eIF2-GTP-initiator methionine tRNA ternary complex measuring increase in firefly/renilla luciferase ratio at 5 uM after 16 hrs by dual luciferase reporter gene assay relative to control; assay type: cell-based; in short: as §2
[9] = target: Eukaryotic translation initiation factor 2-alpha kinase 1 (Mus musculus) (UniProt Q9Z2R9); assay: Activation of EIF2alpha kinase in mouse KLN205 cells assessed as phosphorylation of eIF2alpha at 20 uM […] by Western blot analysis; assay type: cell-based
Eukaryotic translation initiation factor 2-alpha kinase 1 (Mus musculus), sequence (Q9Z2R9 whole entry): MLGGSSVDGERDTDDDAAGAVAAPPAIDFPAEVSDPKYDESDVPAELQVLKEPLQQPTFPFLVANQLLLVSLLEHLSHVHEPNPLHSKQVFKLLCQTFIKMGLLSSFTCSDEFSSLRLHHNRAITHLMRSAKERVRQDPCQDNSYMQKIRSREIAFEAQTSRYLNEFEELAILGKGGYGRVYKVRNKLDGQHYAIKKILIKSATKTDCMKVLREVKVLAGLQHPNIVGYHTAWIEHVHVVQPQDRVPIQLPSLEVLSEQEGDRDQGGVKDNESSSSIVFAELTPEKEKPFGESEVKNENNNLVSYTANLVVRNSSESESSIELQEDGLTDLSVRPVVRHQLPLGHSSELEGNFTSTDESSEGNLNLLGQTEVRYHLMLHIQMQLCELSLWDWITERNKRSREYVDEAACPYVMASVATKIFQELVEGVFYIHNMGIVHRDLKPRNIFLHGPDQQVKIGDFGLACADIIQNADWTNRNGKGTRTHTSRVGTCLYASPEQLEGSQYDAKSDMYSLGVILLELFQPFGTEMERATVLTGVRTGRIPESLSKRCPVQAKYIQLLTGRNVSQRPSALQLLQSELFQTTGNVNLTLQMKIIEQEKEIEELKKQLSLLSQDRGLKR
In short: (§3)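 Cells were grown to 70% confluency in serum-containing medium without antibiotics, then treated (KLN at 20 µM, CRL-2351 at 5 µM) for 6 h. They were washed in cold PBS and lysed on ice for 1 h. Protein was measured by BCA. SDS-PAGE immunoblots were probed for phospho-Ser51 eIF2α, total eIF2α, CHOP and β-actin.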

[10] = target: Eukaryotic translation initiation factor 2-alpha kinase 1 (Homo sapiens) (UniProt Q9BQI3); assay: Activation of EIF2alpha kinase in human CRL2351 cells assessed as CHOP mRNA expression at 5 uM after 5 hrs by PCR analysis; assay type: cell-based
[11] = target: Eukaryotic translation initiation factor 2-alpha kinase 1 (Mus musculus) (UniProt Q9Z2R9); assay: Activation of EIF2alpha kinase in mouse KLN205 cells assessed as CHOP protein expression at 20 uM after […] by Western blot analysis; assay type: cell-based; in short: as §3
[12] = target: Eukaryotic translation initiation factor 2-alpha kinase 1 (Homo sapiens) (UniProt Q9BQI3); assay: Activation of EIF2alpha kinase in human CRL2351 cells assessed as CHOP protein expression at 5 uM […] by Western blot analysis; assay type: cell-based; in short: as §3
[13] = target: Eukaryotic translation initiation factor 2-alpha kinase 1 (Homo sapiens) (UniProt Q9BQI3); assay: Activation of EIF2alpha kinase in human CRL2351 cells assessed as phosphorylation of eIF2alpha at 5 uM […] by Western blot analysis; assay type: cell-based; in short: as §3
[14] = target: Eukaryotic translation initiation factor 2-alpha kinase 1 (Mus musculus) (UniProt Q9Z2R9); assay: Activation of EIF2alpha kinase in mouse KLN205 cells assessed as reduction in eIF2-GTP-initiator methionine tRNA ternary complex measuring increase in firefly/renilla luciferase ratio at 5 uM after 16 hrs by dual luciferase reporter gene assay relative to control; assay type: cell-based
In short: (§4)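 KLN-205 cells were stably transfected with the bidirectional pBISA-DL(ATF-4) firefly/renilla luciferase reporter: 10^5 cells were seeded per 60-mm dish, transfected the next day and selected with antibiotics. After 16 h compound exposure, lysates were read by Dual-Glo luciferase. F/R ratio was normalized to DMSO vehicle (F/R = 1).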

[15] = target: Eukaryotic translation initiation factor 2-alpha kinase 1 (Mus musculus) (UniProt Q9Z2R9); assay: Activation of EIF2alpha kinase in mouse KLN205 cells assessed as CHOP mRNA expression at 20 uM after 5 hrs by PCR analysis; assay type: cell-based
[16] = target: Eukaryotic translation initiation factor 2-alpha kinase 1 (Homo sapiens) (UniProt Q9BQI3); assay: Activation of EIF2alpha kinase in human CRL2351 cells assessed as reduction in eIF2-GTP-initiator methionine tRNA ternary complex measuring increase in firefly/renilla luciferase ratio at 20 uM after 16 hrs by dual luciferase reporter gene assay relative to control; assay type: cell-based; in short: as §2
[17] = target: Eukaryotic translation initiation factor 2-alpha kinase 1 (Homo sapiens) (UniProt Q9BQI3); assay: Activation of EIF2alpha kinase in human CRL2351 cells assessed as reduction in eIF2-GTP-initiator methionine tRNA ternary complex measuring increase in firefly/renilla luciferase ratio at 2.5 uM after 16 hrs by dual luciferase reporter gene assay relative to control; assay type: cell-based; in short: as §2
[18] = target: Eukaryotic translation initiation factor 2-alpha kinase 1 (Mus musculus) (UniProt Q9Z2R9); assay: Activation of EIF2alpha kinase in mouse KLN205 cells assessed as reduction in eIF2-GTP-initiator methionine tRNA ternary complex measuring increase in firefly/renilla luciferase ratio at 20 uM after 16 hrs by dual luciferase reporter gene assay relative to control; assay type: cell-based; in short: as §4
[19] = target: Eukaryotic translation initiation factor 2-alpha kinase 1 (Mus musculus) (UniProt Q9Z2R9); assay: Activation of EIF2alpha kinase in mouse KLN205 cells assessed as reduction in eIF2-GTP-initiator methionine tRNA ternary complex measuring increase in firefly/renilla luciferase ratio at 2.5 to 80 uM after 16 hrs by dual luciferase reporter gene assay relative to control; assay type: cell-based; in short: as §4
[20] = target: Eukaryotic translation initiation factor 2-alpha kinase 1 (Homo sapiens) (UniProt Q9BQI3); assay: Activation of EIF2alpha kinase in human CRL2351 cells assessed as reduction in eIF2-GTP-initiator methionine tRNA ternary complex measuring increase in firefly/renilla luciferase ratio at 2.5 to 80 uM after 16 hrs by dual luciferase reporter gene assay relative to control; assay type: cell-based; in short: as §2

Row | Structure (SMILES) | IC50 [1] [nM] | IC50 [2] [nM] | IC50 [3] [nM] | other results
1 | Cc1ccc(NC(=O)Nc2ccc(Cl)c(C(F)(F)F)c2)cc1OCCN(C)C | 2300 | 2400 | 13600 | 
2 | Cc1ccc(NC(=O)Nc2cc(C(F)(F)F)cc(C(F)(F)F)c2)cc1OCCN(C)C | 7600 | 2400 | 8900 | Ratio [4]: 9
3 | Cc1ccc(NC(=O)Nc2cc(C(F)(F)F)cc(C(F)(F)F)c2)cc1O | 1200 | 2800 | 15700 | 
4 | Cc1ccc(NC(=O)Nc2ccc(Cl)c(C(F)(F)F)c2)cc1O | 1600 | 9500 | > 20000 | Ratio [4]: 11
5 | O=C(Nc1ccc(Cl)c(Cl)c1)Nc1ncccc1O | 1600 | 1400 | > 20000 | Ratio [5]: 12
6 | Cc1ccc(NC(=O)Nc2ccc(Cl)c(Cl)c2)cc1OCCN1CCNCC1 | 5200 | 5000 | > 20000 | Activity [6]: Active
7 | Cc1ccc(NC(=O)Nc2ccc(Cl)c(C(F)(F)F)c2)cc1OCCN1CCNCC1 | 2500 | 1800 | > 20000 | 
8 | O=C(Nc1ccc(Cl)c(Cl)c1)Nc1ccc(Cl)c(Cl)c1 | 1000 | 2400 | > 20000 | solubility [7]: Insoluble; Ratio [8]: 11
9 | COc1cc(NC(=O)Nc2cc(C(F)(F)F)cc(C(F)(F)F)c2)ccc1C | 500 | 1800 | 6600 | Activity [9]: Active; Activity [10]: Active; Activity [11]: Active; Activity [12]: Active; Activity [13]: Active; Activity [14]: Active; Activity [15]: Active; Ratio [8]: 9
10 | Cc1ccc(NC(=O)Nc2ccc(Cl)c(C(F)(F)F)c2)cc1OCCN1CCOCC1 | 1100 | 2600 | > 20000 | 
11 | Cc1ccc(NC(=O)Nc2cc(C(F)(F)F)cc(C(F)(F)F)c2)cc1OCCN1CCNCC1 | 3200 | 4200 | > 20000 | Ratio [4]: 9
12 | Cc1ccc(NC(=O)Nc2ccc(Cl)c(Cl)c2)cc1O | 2300 | 7500 | > 20000 | Ratio [16]: 11
13 | Cc1ccc(NC(=O)Nc2ccc(Cl)c(Cl)c2)cc1OCCN1CCOCC1 | 12000 | 2400 | > 20000 | Activity [6]: Active
14 | COc1cc(NC(=O)Nc2ccc(Cl)c(C(F)(F)F)c2)ccc1C | 2800 | 2300 | 18600 | Ratio [8]: 8
15 | COc1cc(NC(=O)Nc2ccc(Cl)c(Cl)c2)ccc1C | 500 | 800 | > 20000 | Activity [9]: inactive; Activity [10]: inactive; Activity [11]: inactive; Activity [12]: inactive; Activity [13]: inactive; Activity [6]: inactive; Activity [15]: inactive; Ratio [8]: < 2
16 | Cc1ccc(NC(=O)Nc2ccc(Cl)c(Cl)c2)cc1OCCN(C)C | 5800 | 4100 | 14700 | Activity [6]: Active
17 | Cc1ccc(NC(=O)Nc2cc(C(F)(F)F)cc(C(F)(F)F)c2)cc1OCCN1CCOCC1 | 800 | 2300 | 18800 | Ratio [4]: 10
18 | O=C(Nc1cc(C(F)(F)F)cc(C(F)(F)F)c1)Nc1ncccc1O | 600 | 700 | 14800 | 
19 | O=C(Nc1ccc(Cl)c(C(F)(F)F)c1)Nc1ccc(Cl)c(C(F)(F)F)c1 | 1800 | 2400 | 1300 | solubility [7]: Insoluble; Ratio [17]: 11
20 | O=C(Nc1cc(C(F)(F)F)cc(C(F)(F)F)c1)Nc1cc(C(F)(F)F)cc(C(F)(F)F)c1 | 300 | 1800 | 4200 | Activity [9]: Active; Activity [10]: Active; Activity [11]: Active; Activity [12]: Active; Activity [13]: Active; solubility [7]: Insoluble; Activity [15]: Active; Ratio [17]: 11; Activity [18]: Active
21 | O=C(Nc1ccc(Cl)c(C(F)(F)F)c1)Nc1ncccc1O | 600 | 800 | 15400 | Activity [9]: Active; Activity [10]: Active; Activity [11]: Active; Activity [12]: Active; Activity [13]: Active; Activity [19]: Active; Activity [20]: Active; Activity [15]: Active
